According to ChEMBL document CHEMBL1811848 (Bioorg Med Chem Lett, 2011):

Tests used:
Mus musculus [1] = experiment: Hypolipidemic activity in Swiss albino mouse assessed as reduction in triglyceride level at 0.3 mg/kg, po; type: functional; set-up: scale not given: the % may be the effect or the level left
Mus musculus [2] = experiment: Hypolipidemic activity in Swiss albino mouse assessed as reduction in triglyceride level at 1 mg/kg, po; type: functional; set-up: scale not given: the % may be the effect or the level left
Mus musculus [3] = experiment: Hypolipidemic activity in db/db mouse assessed as reduction in triglyceride level at 0.01 mg/kg, po; type: functional; set-up: scale not given: the % may be the effect or the level left
Rattus norvegicus [4] = experiment: Toxicity in male Wistar rat assessed as hemoglobin level at 30 mg/kg, po measured after 28 days (reference value: 13.66 +/- 0.23 g/dl); type: organism-based; set-up: dose 30 mg/kg, route oral; settings: in vivo, 672 h
Rattus norvegicus [5] = experiment: Toxicity in male Wistar rat assessed as adrenal to body weight ratio at 3 mg/kg, po measured after 28 days (reference value: 0.018 +/- 0.001); type: organism-based; set-up: dose 3 mg/kg, route oral; settings: in vivo, 672 h
Mus musculus [6] = experiment: Hypolipidemic activity in db/db mouse assessed as reduction in triglyceride level at 0.003 mg/kg, po; type: functional; set-up: scale not given: the % may be the effect or the level left
Mus musculus [7] = experiment: Hypolipidemic activity in db/db mouse assessed as reduction in triglyceride level at 0.3 mg/kg, po; type: functional; set-up: scale not given: the % may be the effect or the level left
[8] = molecular target: T1, Peroxisome proliferator-activated receptor alpha (Homo sapiens) (UniProt Q07869); experiment: Transactivation of human PPARalpha expressed in human HepG2 cells co-transfected with PPRE3-TK-Luc by luciferase reporter gene assay relative to WY14643; type: cell-based
T1 sequence (whole entry): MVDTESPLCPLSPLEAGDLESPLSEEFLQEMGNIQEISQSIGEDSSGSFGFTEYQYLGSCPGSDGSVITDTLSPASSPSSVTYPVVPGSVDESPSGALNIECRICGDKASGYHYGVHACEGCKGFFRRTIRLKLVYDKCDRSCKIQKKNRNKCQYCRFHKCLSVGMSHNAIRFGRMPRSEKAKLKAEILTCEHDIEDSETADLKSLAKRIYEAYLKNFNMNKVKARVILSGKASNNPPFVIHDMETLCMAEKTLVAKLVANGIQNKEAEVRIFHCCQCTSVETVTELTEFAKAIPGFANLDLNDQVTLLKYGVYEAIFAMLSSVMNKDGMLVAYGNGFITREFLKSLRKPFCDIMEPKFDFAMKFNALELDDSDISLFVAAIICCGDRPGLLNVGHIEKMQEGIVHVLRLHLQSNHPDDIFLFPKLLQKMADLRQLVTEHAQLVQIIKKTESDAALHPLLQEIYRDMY
Summary of the method: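 Same HepG2 hPPARα or hPPARγ / PPRE3-TK-luc luciferase transactivation assay. Efficacy expressed as percent of maximal response, normalized to 100% for the reference agonist: WY-14643 for α, rosiglitazone for γ.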

Rattus norvegicus [9] = experiment: Toxicity in male Wistar rat assessed as heart to body weight ratio at 3 mg/kg, po measured after 28 days (reference value: 0.383 +/- 0.012); type: organism-based; set-up: dose 3 mg/kg, route oral; settings: in vivo, 672 h
Rattus norvegicus [10] = experiment: Toxicity in female Wistar rat assessed as liver to body weight ratio at 3 mg/kg, po measured after 28 days (reference value: 3.091 +/- 0.087); type: organism-based; set-up: dose 3 mg/kg, route oral; settings: in vivo, 672 h
Rattus norvegicus [11] = experiment: Toxicity in female Wistar rat assessed as ovary to body weight ratio at 3 mg/kg, po measured after 28 days (reference value: 0.039 +/- 0.005); type: organism-based, Female gonad; set-up: dose 3 mg/kg, route oral; settings: in vivo, 672 h
Rattus norvegicus [12] = experiment: Toxicity in male Wistar rat assessed as glucose level at 30 mg/kg, po measured after 28 days (reference value: 70 +/- 3.49 mg/dl); type: organism-based; set-up: dose 30 mg/kg, route oral; settings: in vivo, 672 h
Rattus norvegicus [13] = experiment: Toxicity in female Wistar rat assessed as creatinine level at 30 mg/kg, po measured after 28 days (reference value: 0.42 +/- 0.04 mg/dl); type: organism-based; set-up: dose 30 mg/kg, route oral; settings: in vivo, 672 h
Mus musculus [14] = experiment: Hypolipidemic activity in db/db mouse assessed as reduction in triglyceride level at 0.1 mg/kg, po; type: functional; set-up: scale not given: the % may be the effect or the level left
Mus musculus [15] = experiment: Antihyperglycemic activity in db/db mouse assessed as reduction in plasma glucose level at 0.3 mg/kg, po; type: functional; set-up: scale not given: the % may be the effect or the level left
Rattus norvegicus [16] = experiment: Toxicity in female Wistar rat assessed as change in body weight at 3 mg/kg, po measured after 28 days relative to control; type: organism-based; set-up: dose 3 mg/kg, route oral; settings: in vivo, 672 h
Summary of the method: (§1)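 Wistar rats received 3 or 30 mg/kg orally for 28 days. Body weight was recorded weekly, and the % change in body weight over the study is tabulated.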

Mus musculus [17] = experiment: Antihyperglycemic activity in db/db mouse assessed as reduction in plasma glucose level at 1 mg/kg, po; type: functional; set-up: scale not given: the % may be the effect or the level left
Rattus norvegicus [18] = experiment: Toxicity in male Wistar rat assessed as kidney to body weight ratio at 30 mg/kg, po measured after 28 days (reference value: 0.745 +/- 0.012); type: organism-based; set-up: dose 30 mg/kg, route oral; settings: in vivo, 672 h
Mus musculus [19] = organism: Mus musculus; experiment: Hypolipidemic activity in Swiss albino mouse assessed as reduction in triglyceride level; type: functional
Rattus norvegicus [20] = experiment: Toxicity in female Wistar rat assessed as brain to body weight ratio at 3 mg/kg, po measured after 28 days (reference value: 0.970 +/- 0.023); type: organism-based; set-up: dose 3 mg/kg, route oral; settings: in vivo, 672 h
Rattus norvegicus [21] = experiment: Toxicity in female Wistar rat assessed as adrenal to body weight ratio at 3 mg/kg, po measured after 28 days (reference value: 0.028 +/- 0.001); type: organism-based; set-up: dose 3 mg/kg, route oral; settings: in vivo, 672 h
Rattus norvegicus [22] = experiment: Toxicity in female Wistar rat assessed as change in body weight at 30 mg/kg, po measured after 28 days relative to control; type: organism-based; set-up: dose 30 mg/kg, route oral; settings: in vivo, 672 h; summary of the method: as §1
Rattus norvegicus [23] = experiment: Toxicity in male Wistar rat assessed as albumin level at 30 mg/kg, po measured after 28 days (reference value: 3.66 +/- 0.10 g.dl); type: organism-based; set-up: dose 30 mg/kg, route oral; settings: in vivo, 672 h
Rattus norvegicus [24] = experiment: Toxicity in male Wistar rat assessed as […] level at 3 mg/kg, po measured after 28 days (reference value: 243.88 +/- 20.34 U/L); type: organism-based; set-up: dose 3 mg/kg, route oral; settings: in vivo, 672 h
Mus musculus [25] = experiment: Hypolipidemic activity in Swiss albino mouse assessed as reduction in triglyceride level at 0.03 mg/kg, po; type: functional; set-up: scale not given: the % may be the effect or the level left
[26] = molecular target: T2, Peroxisome proliferator-activated receptor alpha (Homo sapiens, UniProt Q07869); experiment: Transactivation of human PPARalpha expressed in human HepG2 cells co-transfected with PPRE3-TK-Luc by luciferase reporter gene assay; type: cell-based
T2 sequence (Q07869 whole entry): T1 sequence (whole entry)

Rattus norvegicus [27] = experiment: Toxicity in male Wistar rat assessed as spleen to body weight ratio at 30 mg/kg, po measured after 28 days (reference value: 0.215 +/- 0.007); type: organism-based; set-up: dose 30 mg/kg, route oral; settings: in vivo, 672 h
Rattus norvegicus [28] = experiment: Toxicity in female Wistar rat assessed as albumin level at 30 mg/kg, po measured after 28 days (reference value: 3.92 +/- 0.18 g.dl); type: organism-based; set-up: dose 30 mg/kg, route oral; settings: in vivo, 672 h
Rattus norvegicus [29] = experiment: Toxicity in female Wistar rat assessed as kidney to body weight ratio at 3 mg/kg, po measured after 28 days (reference value: 0.733 +/- 0.007); type: organism-based; set-up: dose 3 mg/kg, route oral; settings: in vivo, 672 h
Rattus norvegicus [30] = experiment: Toxicity in male Wistar rat assessed as kidney to body weight ratio at 3 mg/kg, po measured after 28 days (reference value: 0.745 +/- 0.012); type: organism-based; set-up: dose 3 mg/kg, route oral; settings: in vivo, 672 h
[31] = Tmax in fasting Wistar rat at 30 mg/kg, po; type: ADME, organism-based; set-up: dose 30 mg/kg, route oral; settings: in vivo
Summary of the method: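 Fasted male Wistar rats received one oral dose of 30 mg/kg. Plasma Cmax, T1/2 and Tmax are reported as mean ± SD of n = 3.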

[32] = AUC (0 to infinity) in fasting Wistar rat at 30 mg/kg, po; type: ADME, organism-based; set-up: time infinity, dose 30 mg/kg, route oral; settings: plasma
Summary of the method: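 Single oral dose of 30 mg/kg to fasted male Wistar rats. Pharmacokinetic parameters reported as mean ± SD, n = 3.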

Rattus norvegicus [33] = experiment: Toxicity in female Wistar rat assessed as Glucose level at 3 mg/kg, po measured after 28 days (reference value: 69.94 +/- 2.30 mg/dl); type: organism-based; set-up: dose 3 mg/kg, route oral; settings: in vivo, 672 h

Emax [8]: 116%
EC50 [26]: 0.31 pM
Tmax [31]: 40 min
AUC(0-inf) [32]: 456 µg·h/mL
Compound: CCO[C@@H](Cc1ccc(OCCc2nc(-c3ccc(C)s3)oc2C)cc1)C(=O)O
Activity (Mus musculus [1]): 80.8%
Activity (Mus musculus [2]): 82%
Activity (Mus musculus [3]): 6.6%
Activity (Rattus norvegicus [4]): 12.46 g/dL
Ratio (Rattus norvegicus [5]): 0.015
Activity (Mus musculus [6]): 7.2%
Activity (Mus musculus [7]): 51.8%
Ratio (Rattus norvegicus [9]): 0.412
Ratio (Rattus norvegicus [10]): 6.221
Ratio (Rattus norvegicus [11]): 0.02
Activity (Rattus norvegicus [12]): 83.28 mg/dL
Activity (Rattus norvegicus [13]): 0.41 mg/dL
Activity (Mus musculus [14]): 49.4%
Activity (Mus musculus [15]): 58.2%
Activity (Rattus norvegicus [16]): 21.77%
Activity (Mus musculus [17]): 59.7%
Ratio (Rattus norvegicus [18]): 0.955
ED50 (Mus musculus [19]): 0.01 mg/kg
Ratio (Rattus norvegicus [20]): 0.947
Ratio (Rattus norvegicus [21]): 0.02
Activity (Rattus norvegicus [22]): 21.71%
Activity (Rattus norvegicus [23]): 4.12 g/dL
Activity (Rattus norvegicus [24]): 470.5 U/L
Activity (Mus musculus [25]): 65.6%
Ratio (Rattus norvegicus [27]): 0.252
Activity (Rattus norvegicus [28]): 4.12 g/dL
Ratio (Rattus norvegicus [29]): 0.804
Ratio (Rattus norvegicus [30]): 0.807
Activity (Rattus norvegicus [33]): 91.88 mg/dL
